This note sets out measurements from ChEMBL document CHEMBL1145403, “Structure-based design of flavonoid compounds as a new class of small-molecule inhibitors of the anti-apoptotic Bcl-2 proteins” (J Med Chem, 2007).

In general, IC50 refers to the concentration that gives 50% inhibition. High values mean weaker potency, low ones greater potency. By Ki is commonly meant a measure of affinity in units of concentration, obtained from inhibition or displacement. The low end stands for tighter binding, the high end for weaker binding.

Assay [1] has as its system MDA-MB-231. Kind of assay: Growth inhibition of human MDA-MB-231 cells after 4 days by WST-based assay. Type of assay: functional, cell-based. The following applies: MDA-MB-231, 96 h. The method in brief:
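Cells seeded at 3-4 × 10^3/well together with graded compound concentrations and cultured 4 days. WST-8 added at 10% final, then 2-3 h at 37°C. Absorbance read at 450 nm. IC50 = 50% growth inhibition relative to untreated cells.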

In assay [2] the test system is MDA-MB-231. Kind of assay: Induction of apoptosis in human MDA-MB-231 cells after 3 days by Annexin V/propidium iodide staining-based flow cytometry. In general terms: In flow cytometry, cells or beads pass a laser one at a time.
Assay [3] concerns MDA-MB-231. Kind of assay: Induction of apoptosis in human MDA-MB-231 cells at 1 uM after 3 days by Annexin V/propidium iodide staining.
The test system of assay [4] is MDA-MB-231. Kind of assay: Induction of apoptosis in human MDA-MB-231 cells at 0.5 uM after 3 days by Annexin V/propidium iodide staining-based flow cytometry.
Assay [5] addresses Induced myeloid leukemia cell differentiation protein Mcl-1 (Homo sapiens, UniProt Q07820). Description: Displacement of FAM-Bim peptide from human Mcl1 by fluorescence polarization assay. The gist of the method:
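Compound added from DMSO, 4 h incubation, polarization at ex 485/em 530 nm. IC50 by nonlinear least-squares fit; Ki from the FP equation.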

For assay [6], the target named is Apoptosis regulator Bcl-2 (Homo sapiens, UniProt P10415). Description: Displacement of FAM-Bim peptide from human Bcl2 by fluorescence polarization assay. Background: Fluorescence polarisation rises when a labelled molecule tumbles more slowly, as on binding a larger partner.

Structures are written as SMILES. Activity calls are given as the source filed them. No cut-off for these calls is given here.

Chain of Induced myeloid leukemia cell differentiation protein Mcl-1 (Q07820 whole entry): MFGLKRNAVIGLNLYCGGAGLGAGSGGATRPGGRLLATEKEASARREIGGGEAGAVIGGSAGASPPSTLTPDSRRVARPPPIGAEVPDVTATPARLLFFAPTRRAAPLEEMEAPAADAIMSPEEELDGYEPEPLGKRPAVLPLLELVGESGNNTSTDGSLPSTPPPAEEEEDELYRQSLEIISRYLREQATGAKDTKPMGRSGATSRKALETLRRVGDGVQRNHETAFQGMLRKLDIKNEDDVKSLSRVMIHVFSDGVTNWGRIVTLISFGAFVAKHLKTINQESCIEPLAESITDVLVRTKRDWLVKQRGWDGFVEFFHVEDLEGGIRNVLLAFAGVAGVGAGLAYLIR
Chain of Apoptosis regulator Bcl-2 (P10415 whole entry): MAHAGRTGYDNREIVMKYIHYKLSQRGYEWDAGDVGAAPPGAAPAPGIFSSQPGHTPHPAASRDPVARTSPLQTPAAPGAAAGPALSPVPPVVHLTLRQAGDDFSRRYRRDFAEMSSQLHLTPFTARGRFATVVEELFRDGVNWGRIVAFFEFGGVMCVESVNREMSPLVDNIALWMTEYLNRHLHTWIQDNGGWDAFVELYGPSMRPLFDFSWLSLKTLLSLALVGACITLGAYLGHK

For `Cc1oc2c(CC(C)C)c(O)c(O)c(O)c2c(=O)c1-c1ccc(-c2c(C)oc3c(CC(C)C)c(O)c(O)c(O)c3c2=O)cc1`, half-maximal inhibition in the assay with MDA-MB-231 [1] (IC50) was put at 110 nM. The figures for the Activity entry in the assay on MDA-MB-231 [2], in the assay with MDA-MB-231 [3] and in the assay on MDA-MB-231 [4] were “Dose-dependent effect”, 64.4% and 24.5%, respectively. Also, the Ki in assay [5] amounted to 18 nM; in assay [6], 17 nM.
As to `COc1c(OC)c(OC)c2c(=O)c(-c3ccc(-c4c(C)oc5c(CC(C)C)c(OC)c(OC)c(OC)c5c4=O)cc3)c(C)oc2c1CC(C)C`, the IC50 in the assay on MDA-MB-231 [1] is greater than 100000 nM. The result in assay [5] and in assay [6] was inactive.
For the compound `Cc1oc2c(CC(C)C)c(O)c(O)c(O)c2c(=O)c1-c1ccccc1`, 5300 nM corresponded to half-maximal inhibition in the assay on MDA-MB-231 [1] (IC50). The figures for the Ki in assay [5] and in assay [6] were 400 nM and 340 nM, respectively.
`Cc1cc2c(C(C)C)c(O)c(O)c(C=O)c2c(O)c1-c1c(C)cc2c(C(C)C)c(O)c(O)c(C=O)c2c1O` [GOSSYPOL]: half-maximal inhibition in the assay with MDA-MB-231 [1] (IC50) required 1900 nM. In assay [5], this compound came in with a Ki of 280 nM.
In the assay with MDA-MB-231 [1], `Cc1cc(=O)c2c(O)c(O)c(O)c(CC(C)C)c2o1` registered an IC50 of 30000 nM. Also, the Ki in assay [5] was found to be 1690 nM; in assay [6] it was 730 nM.
